Measured values published in PubChem BioAssay.
Active and inactive are the calls of the source.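 Rule for the calls, unless noted: active = inhibition of the reporter signal at or above 50%; inactive = inhibition below 50%.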

What was measured:
[1] = inhibitors of TNFa-induced NFkB p65 translocation, primary screen, imaging, HUVEC, MLSMR starter and 10KST1 sets (AID 438;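 active = inhibition above 20% together with a positive visual image hit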;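 note: compound added about 3h40 before a 20 min TNFalpha stimulation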;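 for inhibition: signal is the nuclear over cytoplasmic p65 intensity ratio per well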); conditions: HUVEC TNFa-induced p65 nuclear translocation; cell count: measured here: nuclei count (cytotoxicity indicator), at 2.08 µM; inhibition: at 2 µM, stronger effect = higher value, 0% TNFa-plus-vehicle, 100% no-TNFa wells
[2] = inhibitors of mutant huntingtin aggregation, primary screen, imaging, exon1htt(103Q)mCFP cells, high-content imaging (AID 483;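 active = visual image review flags a hit and inhibition of aggregation exceeds 20%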;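 note: compound exposure lasted 3 days before fixation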;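 for nuclei count: percent of the per-plate median nuclei count of sample wells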); conditions: exon1htt(103Q)mCFP cell line, aggregate imaging, at 2 µM; inhibition of aggregation: stronger effect = higher value; nuclei count: measured here: cell count, toxicity
[3] = inhibitors of E-selectin induction by TNFa, primary screen, imaging, HUVEC, immunofluorescence, MLSMR starter and 10KST1 sets (AID 487;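 active = visually confirmed hit in the image check and inhibition above 20%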;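 for inhibition: signal is fraction of cell area covered by stained E-selectin grains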;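 for nuclei count: 100% = median nuclei count of all wells on the same plate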); conditions: HUVEC TNFalpha-induced E-selectin immunofluorescence imaging, at 2 µM; inhibition: stronger effect = higher value; nuclei count: measured here: cell number, toxicity
[4] = target: Voltage-gated potassium channel subunit beta-2 (Rattus norvegicus) (UniProt P62483); test: KvBeta enzyme negative modulators, primary screen, biochemical, NADPH fluorescence (AID 622;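 active = fluorescence slope higher than the sample average by over 3 SD, cut at about -0.22 in these data, passing the limit was not always enough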;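 note: slope of raw intensity against log time taken from 70 to 1610 s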); conditions: recombinant KvBeta, 4-cyanobenzaldehyde reduction, at 10 µM, stronger effect = higher value
Chain of Voltage-gated potassium channel subunit beta-2 (Rattus norvegicus) (P62483 whole entry, looked up): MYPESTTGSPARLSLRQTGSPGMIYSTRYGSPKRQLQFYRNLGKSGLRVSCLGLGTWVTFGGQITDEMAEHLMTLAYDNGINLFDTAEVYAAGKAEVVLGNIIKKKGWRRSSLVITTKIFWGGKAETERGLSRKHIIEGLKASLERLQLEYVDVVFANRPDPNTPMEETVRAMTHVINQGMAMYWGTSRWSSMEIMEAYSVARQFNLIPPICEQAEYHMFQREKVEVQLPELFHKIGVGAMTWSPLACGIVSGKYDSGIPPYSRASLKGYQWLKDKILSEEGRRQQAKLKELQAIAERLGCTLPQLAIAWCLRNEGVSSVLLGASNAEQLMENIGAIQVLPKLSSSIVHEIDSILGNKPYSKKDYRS

[5] = target: Voltage-gated potassium channel subunit beta-2 (Rattus norvegicus) (UniProt P62483); test: KvBeta positive modulators, primary screen, biochemical, NADPH fluorescence (AID 623;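 active = NADPH fluorescence slope more negative than the mean of all samples by about 3 SD, 99.7% confidence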;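 note: fluorescence intensity change per second fitted from 20 to 320 s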); conditions: Recombinant KvBeta, NADPH fluorescence decrease slope, 10 min; at 10 µM; stronger effect = lower value
[6] = target: Muscarinic acetylcholine receptor M4 (Homo sapiens) (UniProt P08173); test: compounds altering M4/GIRK thallium flux, either direction, primary screen, M4 allosteric agonist project, cell-based, HEK293 M4/GIRK, BTC-AM (AID 625;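 active = fluorescence slope after compound addition differing from the mean of all tested samples at 99.7% confidence, mostly higher but some lower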;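 note: thallium influx through GIRK channels coupled to M4 in HEK293 cells with BTC-AM dye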); conditions: at 10 µM, actives lie on both sides
Chain of Muscarinic acetylcholine receptor M4 (Homo sapiens) (P08173 whole entry, looked up): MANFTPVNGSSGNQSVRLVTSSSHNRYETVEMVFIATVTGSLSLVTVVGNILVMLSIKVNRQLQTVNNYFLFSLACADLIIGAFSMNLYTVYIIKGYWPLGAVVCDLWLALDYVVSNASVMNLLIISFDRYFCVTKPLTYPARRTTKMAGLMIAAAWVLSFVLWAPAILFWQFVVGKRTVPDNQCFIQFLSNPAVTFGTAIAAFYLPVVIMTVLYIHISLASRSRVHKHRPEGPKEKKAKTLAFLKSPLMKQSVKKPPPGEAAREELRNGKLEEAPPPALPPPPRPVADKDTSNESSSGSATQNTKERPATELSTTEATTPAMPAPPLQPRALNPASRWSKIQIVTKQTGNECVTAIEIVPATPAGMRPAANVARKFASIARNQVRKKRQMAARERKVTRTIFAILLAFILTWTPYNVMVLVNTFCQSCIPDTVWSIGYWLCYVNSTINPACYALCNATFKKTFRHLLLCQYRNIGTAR
Summary of the method: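 assay system = HEK293 cells with M4 receptor and GIRK channels | medium = pH 7.3 thallium assay buffer | doses = 10 µM final, single point | timing = cells overnight at 37 °C, BTC-AM loading 1 h, reads 2 min total | signal = BTC-AM fluorescence, 1 Hz kinetic reads | read-out = post-addition slope, 15–24 s, of baseline-normalized fluorescence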

[7] = inhibitors of Sendai virus-induced IRF3 signaling, primary screen, TLR/RLR signaling modifier project, cell-based, Sendai virus stimulus, luciferase, 10K MLSCN set (AID 602276;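 active = inhibition at or above 50% at 10 µM; inactive = inhibition below 50%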;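 note: firefly luciferase from ISG56 promoter only with Renilla not read in this screen; 0% = Sendai virus plus DMSO and 100% = medium plus DMSO without virus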); conditions: HEK293 RL24 IRF3 luciferase reporter, at 10 µM, stronger effect = higher value
[8] = inhibitors of poly I:C-induced TLR3 signaling, primary screen, cell-based, poly I:C stimulus, luciferase, 10K MLSCN set (AID 602277); conditions: HEK293-TLR3 RL24 IRF3 luciferase reporter, at 10 µM, stronger effect = higher value

Compound | cell count [1] | inhibition [1] | inhibition of aggregation [2] | nuclei count [2] [%] | inhibition [3] | nuclei count [3] [%] | fluorescence slope [4] | NADPH fluorescence slope [5] | fluorescence slope [6] | inhibition [7] | inhibition [8]
Cc1nn(-c2ccccc2)c(C)c1C(=O)OCC(=O)c1c(N)n(CC(C)C)c(=O)n(C)c1=O | 486 | 4.2% (inactive) | -2.5% (inactive) | 78.8 | -65.4% (inactive) | 127 | -0.504 (inactive) | 0.000168 (inactive) | 0.00552 (inactive) | 4.86% (inactive) | -99.7% (inactive)
CCOC(=O)N1CCN(C(=O)c2ccc(N3C(=O)CCC3=O)cc2)CC1 | 503 | -1.2% (inactive) | 0.2% (inactive) | 108 | 15.8% (inactive) | 68.3 | -0.266 (inactive) | -2.7e-05 (inactive) | 0.00679 (inactive) | -5.15% (inactive) | 18.1% (inactive)
CCN1CCN(c2c(Cl)cccc2NC(=O)c2ccc3c(c2)OCCO3)CC1 | 505 | 2.1% (inactive) | -4.5% (inactive) | 111 | -82.8% (inactive) | 216 | -0.264 (inactive) | -8.8e-06 (inactive) | 0.0079 (inactive) | 10.2% (inactive) | 18.4% (inactive)
O=C(C1CCC1)N1CCc2cc(S(=O)(=O)N3CCc4ccccc4C3)ccc21 | 299 | 0% (inactive) | 8.8% (inactive) | 113 | -0.1% (inactive) | 118 | -0.411 (inactive) | 7.8e-05 (inactive) | 0.00795 (inactive) | -7.83% (inactive) | 4.09% (inactive)
CN(C(=O)c1ccno1)c1nnc(-c2cnccn2)s1 | 596 | -10.8% (inactive) | 10.8% (inactive) | 97.4 | -39.5% (inactive) | 107 | -0.309 (inactive) | -5.2e-05 (inactive) | 0.00542 (inactive) | 5.76% (inactive) | 10.1% (inactive)
COCCn1c(=O)[nH]c2cc(C(=O)NCCCN3CCN(c4ccc(F)cc4)CC3)ccc2c1=O | 333 | 21.3% (inactive) | -5.1% (inactive) | 107 | -22.8% (inactive) | 111 | -0.472 (inactive) | -3.1e-05 (inactive) | 0.00483 (inactive) | 16.2% (inactive) | 9.46% (inactive)
Cn1c(SCC(N)=O)nnc1C1CCN(S(=O)(=O)c2ccccc2C(F)(F)F)CC1 | 554 | -12.3% (inactive) | 4% (inactive) | 88.2 | 33.9% (inactive) | 96.6 | -0.214 (inactive) | -3.4e-05 (inactive) | 0.00588 (inactive) | 10.8% (inactive) | 19.2% (inactive)
CCCCC(CC)C(=O)Nc1ccccc1C#N (centres undefined) | 452 | 6% (inactive) | -12.4% (inactive) | 106 | -63.4% (inactive) | 118 | -0.419 (inactive) | -2e-05 (inactive) | 0.00611 (inactive) | 14.8% (inactive) | 22.1% (inactive)
CCOC(=O)CNC(=O)CSc1ncnc2c1cnn2-c1ccccc1 | 564 | -9.2% (inactive) | -10.3% (inactive) | 113 | -69.6% (inactive) | 118 | -0.562 (inactive) | 3.9e-05 (inactive) | 0.00493 (inactive) | 7.97% (inactive) | 8.26% (inactive)
C[N+]1=C2CCCCCN2C(O)(c2ccccc2)C1 (centres undefined) | 546 | -3% (inactive) | 6.3% (inactive) | 110 | -1.4% (inactive) | 130 | -0.56 (inactive) | -3.1e-05 (inactive) | 0.00533 (inactive) | 12.5% (inactive) | 17.2% (inactive)
CCC(=O)c1ccc(OCC(=O)N2CCc3cc(OC)c(OC)cc3C2)cc1 | 369 | 10.8% (inactive) | 17.3% (inactive) | 91.3 | 25.9% (inactive) | 99.5 | -0.577 (inactive) | -4.3e-05 (inactive) | 0.00901 (inactive) | 3.27% (inactive) | 12.3% (inactive)
CS(=O)(=O)c1ncc(Cl)c(C(=O)Nc2ccc(N3CCOCC3)cc2)n1 | 351 | -2.1% (inactive) | -35.6% (inactive) | 112 | 24.9% (inactive) | 111 | -0.46 (inactive) | 2.2e-05 (inactive) | 0.00607 (inactive) | 21.4% (inactive) | 62.8% (active)
CCOC(=O)c1ccc(Oc2nc(NC)nc(OC)n2)cc1 | 635 | 6.8% (inactive) | -13.2% (inactive) | 98.2 | -41.5% (inactive) | 110 | -0.295 (inactive) | -1.6e-06 (inactive) | 0.00677 (inactive) | -7.27% (inactive) | 18.3% (inactive)
O=C(COC(=O)c1ccc(S(=O)(=O)Nc2ccccc2)cc1)NCCN1C(=O)CSC1=O | 396 | -3.1% (inactive) | 2.9% (inactive) | 105 | -88.8% (inactive) | 117 | -0.372 (inactive) | -8.7e-05 (inactive) | 0.0079 (inactive) | 0.13% (inactive) | 19.9% (inactive)
